How the values were obtained:
Type in all cases: functional
[1] = tested on: LOX IMVI; assay: Cytotoxicity against human LOXIMVI cells after 48 hrs by SRB assay
Outline: (§1)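 NCI 60-cell-line screen. Cells preincubated 24 h at 37 °C, 5% CO2; time-zero plates TCA-fixed. Compounds dissolved in DMSO and tested at five concentrations (100, 10, 1.0, 0.1, 0.01 µM) for 48 h continuous exposure. Adherent cells fixed with cold TCA (10% final), then SRB stained; absorbance at 515 nm. GI50, TGI and LC50 calculated from growth relative to time-zero and untreated controls.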

[2] = tested on: U-251; assay: Cytotoxicity against human U251 cells after 48 hrs by SRB assay; conditions: U-251, 48 h; for CC50: read-out: LC50 (the source's name)
Outline: (§2)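 NCI 60-cell screen. Cells grew 24 h (37 °C, 5% CO2) before compound was added. Compounds were in DMSO and diluted in medium with gentamicin, then tested at five levels (100, 10, 1.0, 0.1, 0.01 µM) with 48 h continuous exposure. Adherent cells were fixed with TCA (10% final) and stained with 0.4% SRB, absorbance read at 515 nm. A time-zero plate was included. LC50 is the concentration giving 50% loss of protein relative to time zero.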

[3] = tested on: 786-0; assay: Cytotoxicity against human 786-0 cells after 48 hrs by SRB assay; conditions: 786-0, 48 h; outline: as §1
[4] = tested on: KM12; assay: Cytotoxicity against human KM12 cells after 48 hrs by SRB assay; conditions: KM12, 48 h; outline: as §1
[5] = tested on: Malme-3M; assay: Cytotoxicity against human MALME-3M cells after 48 hrs by SRB assay; outline: as §1
[6] = tested on: SF-295; assay: Cytotoxicity against human SF295 cells after 48 hrs by SRB assay; conditions: SF-295, 48 h; outline: as §1
[7] = tested on: HCT-15; assay: Cytotoxicity against human HCT15 cells after 48 hrs by SRB assay; conditions: HCT-15, 48 h; outline: as §1
[8] = tested on: HT-29; assay: Cytotoxicity against human HT-29 cells after 48 hrs by SRB assay; conditions: HT-29, 48 h; outline: as §1
[9] = tested on: OVCAR-8; assay: Cytotoxicity against human OVCAR8 cells after 48 hrs by SRB assay; conditions: OVCAR-8, 48 h; outline: as §1
[10] = tested on: SK-OV-3; assay: Cytotoxicity against human SKOV3 cells after 48 hrs by SRB assay; conditions: SK-OV-3, 48 h; outline: as §1
[11] = tested on: SK-MEL-28; assay: Cytotoxicity against human SK-MEL-28 cells after 48 hrs by SRB assay; conditions: SK-MEL-28, 48 h; for CC50: read-out: LC50 (the source's name); outline: as §1
[12] = tested on: SK-MEL-5; assay: Cytotoxicity against human SK-MEL-5 cells after 48 hrs by SRB assay; conditions: SK-MEL-5, 48 h; outline: as §1
[13] = tested on: BT-549; assay: Cytotoxicity against human BT549 cells after 48 hrs by SRB assay; conditions: BT-549, 48 h; outline: as §1
[14] = tested on: A498; assay: Cytotoxicity against human A498 cells after 48 hrs by SRB assay; conditions: A498, 48 h; for CC50: read-out: LC50 (the source's name); outline: as §1
[15] = tested on: K562; assay: Cytotoxicity against human K562 cells after 48 hrs by SRB assay; conditions: K562, 48 h; outline: as §1
[16] = tested on: SR; assay: Cytotoxicity against human SR cells after 48 hrs by SRB assay; outline: as §2
[17] = tested on: IGROV-1; assay: Cytotoxicity against human IGROV1 cells after 48 hrs by SRB assay; conditions: IGROV-1, 48 h; outline: as §1
[18] = tested on: MOLT-4; assay: Cytotoxicity against human MOLT4 cells after 48 hrs by SRB assay; conditions: MOLT-4, 48 h; outline: as §1
[19] = tested on: CAKI-1; assay: Cytotoxicity against human Caki1 cells after 48 hrs by SRB assay; conditions: CAKI-1, 48 h; outline: as §1
[20] = tested on: COLO 205; assay: Cytotoxicity against human COLO205 cells after 48 hrs by SRB assay; conditions: COLO 205, 48 h; outline: as §1
[21] = tested on: NCI/ADR-RES; assay: Cytotoxicity against human NCI/ADR-RES cells after 48 hrs by SRB assay; conditions: for CC50: read-out: LC50 (the source's name); outline: as §1
[22] = tested on: M14; assay: Cytotoxicity against human M14 cells after 48 hrs by SRB assay; conditions: M14, 48 h; for CC50: read-out: LC50 (the source's name); outline: as §1
[23] = tested on: MDA-MB-468; assay: Cytotoxicity against human MDA-MB-468 cells after 48 hrs by SRB assay; conditions: MDA-MB-468, 48 h; outline: as §1
[24] = tested on: HCT-116; assay: Cytotoxicity against human HCT116 cells after 48 hrs by SRB assay; conditions: HCT-116, 48 h; outline: as §1

How did the GI50 [1] turn out when `O=CN1N=C(c2cccc(Nc3ccnc4cc(Cl)ccc34)c2)CC1c1ccc(Cl)cc1` (stereo unspecified) was run?
Its GI50 is 1560 nM.

What about the LC50 [1] of the same compound?
The LC50 was 50400 nM.

What about the GI50 [2] of the same compound?
Its GI50 is 1290 nM.

What about the CC50 [2] of the same compound?
The CC50 was > 100000 nM.

And the GI50 [3]?
The GI50 was 4730 nM.

What about the LC50 [3] of the same compound?
The LC50 was > 100000 nM.

And the GI50 [4]?
The GI50 was 590 nM.

And the LC50 (concentration killing 50% of cells) [4]?
Its LC50 (concentration killing 50% of cells) is > 100000 nM.

What about the GI50 [5] of the same compound?
The GI50 was 1630 nM.

What about the LC50 [5] of the same compound?
Its LC50 is > 100000 nM.

What about the GI50 [6] of the same compound?
Its GI50 is 1060 nM.

And the LC50 [6]?
The LC50 was > 100000 nM.

And the GI50 [7]?
Its GI50 is 900 nM.

And the LC50 (concentration killing 50% of cells relative to time zero) [7]?
The LC50 (concentration killing 50% of cells relative to time zero) was > 100000 nM.

What about the GI50 [8] of the same compound?
The GI50 was 480 nM.

What about the LC50 [8] of the same compound?
Its LC50 is > 100000 nM.

And the GI50 [9]?
The GI50 was 3800 nM.

What about the LC50 (50% net cell kill) [9] of the same compound?
The LC50 (50% net cell kill) was > 100000 nM.

What about the GI50 [10] of the same compound?
The GI50 was 3480 nM.

What about the LC50 (concentration killing 50% of cells) [10] of the same compound?
Its LC50 (concentration killing 50% of cells) is > 100000 nM.

And the GI50 [11]?
Its GI50 is 5630 nM.

And the CC50 [11]?
The CC50 was > 100000 nM.

What about the GI50 [12] of the same compound?
Its GI50 is 1860 nM.

And the LC50 (concentration killing 50% of cells present at time zero) [12]?
The LC50 (concentration killing 50% of cells present at time zero) was > 100000 nM.

What about the GI50 [13] of the same compound?
The GI50 was 1360 nM.

What about the LC50 (50% net cell kill vs time zero) [13] of the same compound?
The LC50 (50% net cell kill vs time zero) was > 100000 nM.

What about the GI50 [14] of the same compound?
The GI50 was 830 nM.

And the CC50 [14]?
The CC50 was > 100000 nM.

What about the GI50 [15] of the same compound?
The GI50 was 410 nM.

And the LC50 (concentration killing 50% of cells) [15]?
The LC50 (concentration killing 50% of cells) was > 100000 nM.

And the GI50 [16]?
Its GI50 is 370 nM.

What about the LC50 [16] of the same compound?
Its LC50 is > 100000 nM.

What about the GI50 [17] of the same compound?
Its GI50 is 760 nM.

What about the LC50 (concentration killing 50% of cells relative to time zero) [17] of the same compound?
The LC50 (concentration killing 50% of cells relative to time zero) was > 100000 nM.

And the GI50 [18]?
Its GI50 is 1920 nM.

What about the LC50 [18] of the same compound?
The LC50 was > 100000 nM.

And the GI50 [19]?
Its GI50 is 950 nM.

What about the LC50 [19] of the same compound?
The LC50 was > 100000 nM.

And the GI50 [20]?
Its GI50 is 1390 nM.

What about the LC50 [20] of the same compound?
Its LC50 is > 100000 nM.

What about the GI50 [21] of the same compound?
Its GI50 is 760 nM.

And the CC50 [21]?
Its CC50 is > 100000 nM.

And the GI50 [22]?
Its GI50 is 1040 nM.

And the CC50 [22]?
The CC50 was > 100000 nM.

What about the GI50 [23] of the same compound?
The GI50 was 420 nM.

And the LC50 [23]?
The LC50 was > 100000 nM.

What about the GI50 [24] of the same compound?
The GI50 was 600 nM.

What about the LC50 [24] of the same compound?
Its LC50 is > 100000 nM.

With `O=CN1N=C(c2cccc(Nc3ccnc4cc(Cl)ccc34)c2)CC1c1ccccc1` (stereo unspecified) as the compound, how does the GI50 [1] read?
Its GI50 is 450 nM.

And the LC50 [1]?
The LC50 was 4230 nM.

What about the GI50 [2] of the same compound?
Its GI50 is 370 nM.

And the CC50 [2]?
The CC50 was 5070 nM.

What about the GI50 [3] of the same compound?
The GI50 was 590 nM.

And the LC50 [3]?
The LC50 was > 100000 nM.

What about the GI50 [4] of the same compound?
Its GI50 is 290 nM.

What about the LC50 (concentration killing 50% of cells) [4] of the same compound?
Its LC50 (concentration killing 50% of cells) is > 100000 nM.

What about the GI50 [5] of the same compound?
Its GI50 is 370 nM.

What about the LC50 [5] of the same compound?
Its LC50 is > 100000 nM.

What about the GI50 [6] of the same compound?
Its GI50 is 370 nM.

What about the LC50 [6] of the same compound?
The LC50 was 41200 nM.

What about the GI50 [7] of the same compound?
Its GI50 is 520 nM.

What about the LC50 (concentration killing 50% of cells relative to time zero) [7] of the same compound?
The LC50 (concentration killing 50% of cells relative to time zero) was > 100000 nM.

What about the GI50 [8] of the same compound?
Its GI50 is 320 nM.

And the LC50 [8]?
The LC50 was 4320 nM.

What about the GI50 [9] of the same compound?
The GI50 was 510 nM.

What about the LC50 (50% net cell kill) [9] of the same compound?
Its LC50 (50% net cell kill) is 56000 nM.

And the GI50 [10]?
The GI50 was 330 nM.

What about the LC50 (concentration killing 50% of cells) [10] of the same compound?
Its LC50 (concentration killing 50% of cells) is > 100000 nM.

And the GI50 [11]?
The GI50 was 760 nM.

And the CC50 [11]?
Its CC50 is > 100000 nM.

And the GI50 [12]?
The GI50 was 290 nM.

And the LC50 (concentration killing 50% of cells present at time zero) [12]?
Its LC50 (concentration killing 50% of cells present at time zero) is 64200 nM.

And the GI50 [13]?
The GI50 was 210 nM.

What about the LC50 (50% net cell kill vs time zero) [13] of the same compound?
Its LC50 (50% net cell kill vs time zero) is 30900 nM.

And the GI50 [14]?
The GI50 was 230 nM.

And the CC50 [14]?
Its CC50 is > 100000 nM.

And the GI50 [15]?
The GI50 was 260 nM.

What about the LC50 (concentration killing 50% of cells) [15] of the same compound?
Its LC50 (concentration killing 50% of cells) is > 100000 nM.

What about the GI50 [16] of the same compound?
The GI50 was 200 nM.

And the LC50 [16]?
Its LC50 is > 100000 nM.

And the GI50 [17]?
Its GI50 is 820 nM.

What about the LC50 (concentration killing 50% of cells relative to time zero) [17] of the same compound?
The LC50 (concentration killing 50% of cells relative to time zero) was > 100000 nM.

What about the GI50 [18] of the same compound?
Its GI50 is 390 nM.

What about the LC50 [18] of the same compound?
Its LC50 is > 100000 nM.

And the GI50 [19]?
Its GI50 is 330 nM.

And the LC50 [19]?
Its LC50 is 35300 nM.

And the GI50 [20]?
The GI50 was 360 nM.

And the LC50 [20]?
Its LC50 is 7920 nM.

And the GI50 [21]?
The GI50 was 290 nM.

What about the CC50 [21] of the same compound?
The CC50 was > 100000 nM.

And the GI50 [22]?
The GI50 was 330 nM.

What about the CC50 [22] of the same compound?
Its CC50 is > 100000 nM.

What about the GI50 [23] of the same compound?
The GI50 was 220 nM.

What about the LC50 [23] of the same compound?
Its LC50 is > 100000 nM.

And the GI50 [24]?
The GI50 was 390 nM.

What about the LC50 [24] of the same compound?
The LC50 was 4750 nM.

From ChEMBL document CHEMBL2417469, “Synthesis of novel analogs of 2-pyrazoline obtained from [(7-chloroquinolin-4-yl)amino]chalcones and hydrazine as potential antitumor and antimalarial agents” (Eur J Med Chem, 2013)
